Results reported in ChEMBL document CHEMBL4706523, “Targeting topoisomerase II with trypthantrin derivatives: Discovery of 7-((2-(dimethylamino)ethyl)amino)indolo[2,1-b]quinazoline-6,12-dione as an antiproliferative agent and to treat cancer” (Eur J Med Chem, 2020).
≈ marks a conversion by molar mass, not a printed value. One block for each compound: values may come before it. Calls of active or inactive are those of the source. No cut-off for these calls is given here.

What was measured:
[1] = target: T1, DNA topoisomerase 2-alpha (Homo sapiens, UniProt P11388); test: Inhibition of human DNA topoisomerase 2alpha assessed as suppression of decatenation using catenated kinetoplast DNA as substrate up to 250 uM measured after 30 mins by SYBR safe DNA staining based staining-based agarose gel electrophoresis method; details: dose microM <=250, time 30.0 min
T1 sequence (P11388 whole entry): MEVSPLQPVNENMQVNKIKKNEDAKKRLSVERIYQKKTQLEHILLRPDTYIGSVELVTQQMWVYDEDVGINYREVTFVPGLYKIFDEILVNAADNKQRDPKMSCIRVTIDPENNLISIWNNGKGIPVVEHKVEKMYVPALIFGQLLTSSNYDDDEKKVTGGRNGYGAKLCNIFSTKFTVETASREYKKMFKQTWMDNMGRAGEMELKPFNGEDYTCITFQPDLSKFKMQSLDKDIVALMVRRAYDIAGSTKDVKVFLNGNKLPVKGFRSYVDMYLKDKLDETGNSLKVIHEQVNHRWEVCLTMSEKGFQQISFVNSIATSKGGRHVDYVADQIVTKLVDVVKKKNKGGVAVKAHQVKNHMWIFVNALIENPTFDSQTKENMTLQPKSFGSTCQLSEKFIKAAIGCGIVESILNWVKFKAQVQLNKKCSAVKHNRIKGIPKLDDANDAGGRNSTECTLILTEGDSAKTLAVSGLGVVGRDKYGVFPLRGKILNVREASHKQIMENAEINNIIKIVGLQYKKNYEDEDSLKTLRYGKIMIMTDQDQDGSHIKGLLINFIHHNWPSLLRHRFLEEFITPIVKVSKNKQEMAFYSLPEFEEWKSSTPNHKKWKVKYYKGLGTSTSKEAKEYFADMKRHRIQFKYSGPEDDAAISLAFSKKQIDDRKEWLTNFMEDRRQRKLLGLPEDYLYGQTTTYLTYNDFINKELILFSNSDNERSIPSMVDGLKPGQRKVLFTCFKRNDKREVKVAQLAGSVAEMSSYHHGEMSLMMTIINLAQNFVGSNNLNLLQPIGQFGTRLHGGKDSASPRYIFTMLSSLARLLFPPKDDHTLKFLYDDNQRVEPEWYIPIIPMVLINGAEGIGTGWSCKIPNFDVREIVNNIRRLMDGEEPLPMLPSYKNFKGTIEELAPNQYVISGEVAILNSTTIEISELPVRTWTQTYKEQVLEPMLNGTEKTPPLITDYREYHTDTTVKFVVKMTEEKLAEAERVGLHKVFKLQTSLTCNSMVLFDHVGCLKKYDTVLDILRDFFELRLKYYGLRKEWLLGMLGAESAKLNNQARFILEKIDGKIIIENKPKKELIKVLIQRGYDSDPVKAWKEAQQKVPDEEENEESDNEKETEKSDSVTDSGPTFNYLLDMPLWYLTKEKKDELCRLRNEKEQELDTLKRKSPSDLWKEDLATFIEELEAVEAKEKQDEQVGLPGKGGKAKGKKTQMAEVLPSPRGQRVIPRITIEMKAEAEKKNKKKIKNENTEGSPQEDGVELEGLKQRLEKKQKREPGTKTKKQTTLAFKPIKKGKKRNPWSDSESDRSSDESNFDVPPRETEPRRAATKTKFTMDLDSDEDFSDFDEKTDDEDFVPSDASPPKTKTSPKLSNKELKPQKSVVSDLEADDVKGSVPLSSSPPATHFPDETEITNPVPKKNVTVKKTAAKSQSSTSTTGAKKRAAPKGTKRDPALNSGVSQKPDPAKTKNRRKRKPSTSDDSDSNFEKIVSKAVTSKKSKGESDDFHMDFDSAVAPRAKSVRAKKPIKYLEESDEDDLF
Procedure, shortened: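 Human topoII α decatenation kit reaction, with compound or DMSO vehicle at 5% DMSO final. Incubated 30 min at 37°C, products resolved on 1% agarose with SYBR safe stain. IC50 from four-parameter nonlinear regression, mean ± SD of two independent assays. Tested up to 250 μM.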

[2] = target: T1, DNA topoisomerase 2-alpha; test: Inhibition of human DNA topoisomerase 2alpha assessed as suppression of decatenation using catenated kinetoplast DNA as substrate measured after 30 mins by SYBR safe DNA staining based staining-based agarose gel electrophoresis method
Procedure, shortened: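 Human topoII α decatenation kit reaction, with compound or DMSO vehicle at 5% DMSO final. Incubated 30 min at 37°C, products resolved on 1% agarose with SYBR safe stain. IC50 from four-parameter nonlinear regression, mean ± SD of two independent assays.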

CCRF-CEM [3] = test: Induction of cell cycle arrest in human CCRF-CEM cells assessed as increase in accumulation at G2/M phase for 24 hrs by flow cytometric analysis; type: functional, cell-based; details: dose 8.0 µM
Procedure, shortened: (§1)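 CCRF-CEM seeded at 0.25x10⁶ cells/mL and treated 24h. Cells were fixed/permeabilised in 70% ethanol for at least 1h, then stained with PI 10 μg/mL plus RNase A 100 μg/mL for 20 min at room temperature in the dark. DNA content was read by flow cytometry, with at least 10000 events, to give subG0, G0-G1, S and G2-M fractions.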

Homo sapiens [4] = organism: Homo sapiens; test: Selectivity ratio of IC50 for antiproliferative activity against human CCRF-CEM cells to IC50 for antiproliferative activity against human Jurkat cells; type: cell-based
Homo sapiens [5] = organism: Homo sapiens; test: Selectivity ratio of IC50 for antiproliferative activity against human CEM/C2 cells to IC50 for antiproliferative activity against human Jurkat cells; type: cell-based
[6] = target: T1, DNA topoisomerase 2-alpha; test: Poison activity at human DNA topoisomerase 2 alpha assessed as stabilization of cleavage complex using PBR322 as substrate incubated for 15 mins by ethidium bromide staining based agarose gel electrophoresis method
HT-29 = test: Antiproliferative activity against human HT29 cells assessed as reduction in cell viability after 72 hrs by 4-methylumbelliferyl heptanoate (MUH) fluorescence assay
Homo sapiens [7] = organism: Homo sapiens; test: Selectivity ratio of IC50 for antiproliferative activity against human DLD-1 cells to IC50 for antiproliferative activity against human MCF7 cells; type: cell-based
Homo sapiens [8] = organism: Homo sapiens; test: Selectivity ratio of IC50 for antiproliferative activity against human CCRF-CEM cells to IC50 for antiproliferative activity against human MCF7 cells; type: cell-based
CCRF-CEM [9] = test: Potency index, ratio of tryp-tanthrin IC50 to test compound IC50 for antiproliferative activity against human CCRF-CEM cells; type: functional
[10] = target: T1, DNA topoisomerase 2-alpha; test: Potency index, ratio of etoposide IC50 to test compound IC50 for inhibition of human DNA topoisomerase 2alpha
CCRF-CEM [11] = test: Antiproliferative activity against human CCRF-CEM cells assessed as reduction in cell viability after 72 hrs by eosin exclusion dye based light microscopic method; type: functional; details: for IC50: 72 h; for GI50: time 72 hrs
Procedure, shortened: (§2)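 Suspension leukaemia lines grown in RPMI with 4.5 g/L glucose, 2 mM glutamine, penicillin/streptomycin and 10% heat-inactivated FBS (HL-60 in 20% FBS). Seeded at 0.25x10⁶ cells/mL (Jurkat, CCRF-CEM, CEM/C2) or 0.125x10⁶ cells/mL (HL-60). Treated 72h at 0–64 μM, 37°C, 5% CO₂. Viable cells counted by eosin exclusion in a Bürker chamber, normalised to untreated cells. IC50 from non-linear regression, at least triplicate.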

CCRF-CEM [12] = test: Induction of G2/M cell cycle arrest in human CCRF-CEM cells assessed as increase in cyclin A expression at 8 uM after 6 to 24 hrs by flow cytometric analysis; type: functional, cell-based; details: time 6-24 hrs
Procedure, shortened: (§3)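 CCRF-CEM exposed to 8 μM for 6, 9, 16 and 24 h. 1×10⁶ cells were fixed in 2% paraformaldehyde, permeabilised in 90% methanol, and stained 30 min with anti-cyclin A or anti-cyclin B1 (1:50), then with secondary (1:200), then PI/RNase A. Flow cytometric MFI was taken in PI-gated G2-M cells and normalised to untreated G2-M cells.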

Homo sapiens [13] = organism: Homo sapiens; test: Selectivity ratio of IC50 for antiproliferative activity against human HT-29 cells to IC50 for antiproliferative activity against human Jurkat cells; type: cell-based
[14] = Solubility of compound in water; type: physicochemical
Procedure, shortened: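 Samples were stirred for 24 h at 25°C, centrifuged, and supernatants filtered through 0.45 μm PTFE and diluted. Concentration was taken from UV absorbance against a four-point calibration line in PBS with 2% DMSO, and reported as μg/mL.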

Homo sapiens [15] = organism: Homo sapiens; test: Selectivity ratio of IC50 for antiproliferative activity against human CEM/C2 cells to IC50 for antiproliferative activity against human MCF7 cells; type: cell-based
Homo sapiens [16] = organism: Homo sapiens; test: Selectivity ratio of IC50 for antiproliferative activity against human HL-60 cells to IC50 for antiproliferative activity against human MCF7 cells; type: cell-based
MCF7 = test: Antiproliferative activity against human MCF7 cells assessed as reduction in cell viability after 72 hrs by 4-methylumbelliferyl heptanoate (MUH) fluorescence assay
CCRF-CEM [17] = test: Induction of cell death in human CCRF-CEM cells assessed as increase in fragmented DNA at 4 to 8 uM after 24 hrs followed by compound wash out further incubated for 24 hrs by flow cytometric analysis; type: functional, cell-based; details: dose 4-8 µM
Procedure, shortened: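 Recovery design: CCRF-CEM were treated 24h, then medium was removed by centrifugation, cells were PBS-washed and cultured a further 24h in drug-free complete medium. Cells were then fixed in 70% ethanol and stained with PI 10 μg/mL plus RNase A 100 μg/mL. Flow cytometry scored subG0 cells, those with fragmented DNA, from at least 10000 events.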

Homo sapiens [18] = organism: Homo sapiens; test: Selectivity ratio of IC50 for antiproliferative activity against human DLD-1 cells to IC50 for antiproliferative activity against human Jurkat cells; type: cell-based
Jurkat = test: Antiproliferative activity against human Jurkat cells assessed as reduction in cell viability after 72 hrs by eosin exclusion dye based light microscopic method; type: functional; procedure, shortened: as §2
CCRF-CEM [19] = test: Inhibition of DNA topoisomerase 2 in human CCRF-CEM cells assessed as increase in gamma-H2Ax expression at 8 uM after 1 to 16 hrs by flow cytometric analysis; type: cell-based; details: time 1-16 hrs
Procedure, shortened: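 CCRF-CEM exposed to 8 μM for 1, 2, 3, 5 and 16 h. Cells were fixed in 2% paraformaldehyde, permeabilised in 90% methanol, and stained with anti-γ-H2AX (1:40) then secondary (1:200), with PI/RNase A counterstain. γ-H2AX immunofluorescence was read by flow cytometry per cell-cycle phase and expressed as delta γ-H2AX.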

Homo sapiens [20] = organism: Homo sapiens; test: Selectivity ratio of IC50 for antiproliferative activity against human HT-29 cells to IC50 for antiproliferative activity against human MCF7 cells; type: cell-based
Homo sapiens [21] = organism: Homo sapiens; test: Selectivity ratio of IC50 for antiproliferative activity against human HL-60 cells to IC50 for antiproliferative activity against human Jurkat cells; type: cell-based
CCRF-CEM [22] = test: Induction of G2/M cell cycle arrest in human CCRF-CEM cells assessed as increase in cyclin B1 expression at 8 uM by flow cytometric analysis; type: functional, cell-based; details: time 6-24 hrs, TDE = time-dependent effect; procedure, shortened: as §3
CCRF-CEM [23] = test: Induction of cell cycle arrest in human CCRF-CEM cells assessed as accumulation at G2/M phase at 8 uM for 24 hrs by flow cytometric analysis (reference value: 27%); type: functional; procedure, shortened: as §1
CCRF-CEM [24] = test: Induction of cell cycle arrest in human CCRF-CEM cells assessed as decrease in accumulation at G0-G1 phase for 24 hrs by flow cytometric analysis; type: functional, cell-based; details: dose 8.0 µM; procedure, shortened: as §1
CEM/C2 = test: Antiproliferative activity against human CEM/C2 cells assessed as reduction in cell viability after 72 hrs by eosin exclusion dye based light microscopic method; type: functional; procedure, shortened: as §2
HL-60 = test: Antiproliferative activity against human HL-60 cells assessed as reduction in cell viability after 72 hrs by eosin exclusion dye based light microscopic method; type: functional; procedure, shortened: as §2
DLD-1 = test: Antiproliferative activity against human DLD-1 cells assessed as reduction in cell viability after 72 hrs by 4-methylumbelliferyl heptanoate (MUH) fluorescence assay
CCRF-CEM [25] = test: Antiproliferative activity against human CCRF-CEM cells assessed as reduction in cell viability at 4 uM after 24 hrs by eosin exclusion dye based light microscopic method

- inhibition [1]: inactive
Compound: CCN(CC)c1ccc2c(c1)-n1c(nc3ccccc3c1=O)C2=O

- inhibition [1]: inactive
Compound: O=C1c2ccc(N3CCOCC3)cc2-n2c1nc1ccccc1c2=O

- inhibition [1]: inactive
Compound: O=C1c2c(N3CCCCC3)cccc2-n2c1nc1ccccc1c2=O

- inhibition [1]: inactive
Compound: CCN(CC)c1cccc2c1C(=O)c1nc3ccccc3c(=O)n1-2

- IC50 [2]: 114 µM
Compound: CN1CCN(c2cccc3c2C(=O)c2nc4ccccc4c(=O)n2-3)CC1

- inhibition [1]: inactive
Compound: O=C1c2c(N3CCOCC3)cccc2-n2c1nc1ccccc1c2=O

- IC50 [2]: 138 µM
Compound: CN1CCN(c2ccc3c(c2)-n2c(nc4ccccc4c2=O)C3=O)CC1

- inhibition [1]: inactive
Compound: O=C1c2ccc(N3CCCCC3)cc2-n2c1nc1ccccc1c2=O

- IC50 (HT-29; HT-29, 72 h): 9.4 µM
- Ratio IC50 [10]: 2.5
- IC50 (CCRF-CEM [11]): 8.26 µM
- GI50 (CCRF-CEM [11]): 1.36 µM
- IC50 [2]: 26.6 µM
- solubility ([14]; water, read-out: solubility): 996 µM (≈ 333 µg/mL)
- IC50 (MCF7; MCF7, 72 h): 30.5 µM
- IC50 (Jurkat): 18.2 µM
- IC50 (HL-60; HL-60, 72 h): 11.5 µM
- IC50 (DLD-1; DLD-1, 72 h): 7.13 µM
Compound: CN(C)CCNc1cccc2c1C(=O)c1nc3ccccc3c(=O)n1-2
- Activity (CCRF-CEM [3]): Dose-dependent effect
- Ratio IC50 (Homo sapiens [4]): 2
- Ratio IC50 (Homo sapiens [5]): 2
- Activity [6]: inactive
- Activity (HT-29): Dose-dependent effect
- Ratio IC50 (Homo sapiens [7]): 3
- Ratio IC50 (Homo sapiens [8]): 3
- Ratio IC50 (CCRF-CEM [9]): 5
- Activity (CCRF-CEM [11]): Dose-dependent effect
- Activity (CCRF-CEM [12]): inactive
- Ratio IC50 (Homo sapiens [13]): 2
- Ratio IC50 (Homo sapiens [15]): 3
- Ratio IC50 (Homo sapiens [16]): 3
- Activity (MCF7): Dose-dependent effect
- Activity (CCRF-CEM [17]): Active
- Ratio IC50 (Homo sapiens [18]): 2
- Activity (Jurkat): Dose-dependent effect
- inhibition (CCRF-CEM [19]): Active
- Ratio IC50 (Homo sapiens [20]): 3
- Ratio IC50 (Homo sapiens [21]): 2
- Activity (CCRF-CEM [22]): Tde
- Activity (CCRF-CEM [23]): 78%
- Activity (CCRF-CEM [24]): Dose-dependent effect
- Activity (CEM/C2): Dose-dependent effect
- IC50 (CEM/C2; CEM/C2, 72 h): 9.16 µM
- Activity (HL-60): Dose-dependent effect
- Activity (DLD-1): Dose-dependent effect
- Activity (CCRF-CEM [25]): Active

- inhibition [1]: inactive
Compound: O=C1c2c(NCCO)cccc2-n2c1nc1ccccc1c2=O

- IC50 (CCRF-CEM [11]): 44.4 µM
- GI50 (CCRF-CEM [11]): 14.5 µM
- solubility ([14]; buffer): 91.02 µM (≈ 22.6 µg/mL)
- inhibition [1]: inactive
Compound: O=C1c2ccccc2-n2c1nc1ccccc1c2=O [TRYPTANTHRIN]
